The results in this text go back to ChEMBL document CHEMBL1122164, “Hypolipidemic 4,5-dihydro-4-oxo-5,5-disubstituted-2-furancarboxylic acids” (1982).

Assay [1] deals with Rattus norvegicus. Kind of assay: Effect on serum Triglycerides levels was measured on treated rats at a dose of 0.5 (mmol/kg)/day. The format is functional, organism-based.
Assay [2] has as its system Rattus norvegicus. Kind of assay: Effect on serum Triglycerides levels was measured on control rats at a dose of 0.5 (mmol/kg)/day. The format is functional, organism-based.
Assay [3] deals with Rattus norvegicus. Put plainly: Effect on serum Triglycerides levels was measured on treated rats at a dose of 0.05 (mmol/kg)/day. The format is functional, organism-based.
In assay [4] the test system is Rattus norvegicus. Put plainly: Effect on serum Triglycerides levels was measured on control rats at a dose of 0.05 (mmol/kg)/day. In kind it is functional, organism-based.
Assay [5] has as its system Rattus norvegicus. Kind of assay: Effect on serum Triglycerides was determined in normal rats at a dose of 0.01 (mmol/kg)/day. The format is functional. The method, boiled down: (§1)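 Normal rats, 8-10 per group, dosed daily for 7 consecutive days by gastric intubation with compound suspended in 2% Tween 80. Decapitated 3 h after last dose; serum triglycerides measured by semiautomated method. Result expressed as % change from vehicle control group mean; significance by two-tailed Student's t test.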

Assay [6] concerns Rattus norvegicus. Put plainly: Effect on serum Triglycerides was determined in normal rats at a dose of 0.03 (mmol/kg)/day. In kind it is functional. The method, boiled down: as §1
The test system of assay [7] is Rattus norvegicus. Kind of assay: Effect on serum Triglycerides was determined in normal rats at a dose of 0.1 (mmol/kg)/day. The format is functional. The method, boiled down:
as §1

Assay [8] relates to Rattus norvegicus. Put plainly: Effect on serum Triglycerides was determined in normal rats at a dose of 1 (mmol/kg)/day. The format is functional. The method, boiled down: as §1
Assay [9] concerns Rattus norvegicus. Put plainly: Effect on serum Triglycerides was determined in normal rats at a dose of 0.2 (mmol/kg)/day. In kind it is functional. The method, boiled down: as §1
For assay [10], the system named is Rattus norvegicus. Put plainly: Effect on serum Triglycerides was determined in normal rats at a dose of 0.02 (mmol/kg)/day. The format is functional. The method, boiled down: as §1
Assay [11] has as its system Rattus norvegicus. Put plainly: Effect on liver weight was measured on treated rats at a dose of 0.5 (mmol/kg)/day. In kind it is functional.
Assay [12] deals with Rattus norvegicus. Kind of assay: Effect on serum Triglycerides was measured on treated rats at a dose of 0.5 (mmol/kg)/day. In kind it is functional, organism-based.
The test system of assay [13] is Rattus norvegicus. Kind of assay: Effect on liver weight was measured on control rats at a dose of 0.5 (mmol/kg)/day. In kind it is functional.
Assay [14] relates to Rattus norvegicus. Kind of assay: Effect on serum Triglycerides was measured on control rats at a dose of 0.05 (mmol/kg)/day. In kind it is functional, organism-based.
The test system of assay [15] is Rattus norvegicus. Kind of assay: Effect on liver weight was measured on control rats at a dose of 0.05 (mmol/kg)/day. In kind it is functional.
The subject of assay [16] is Rattus norvegicus. Put plainly: Effect on serum Triglycerides was measured on treated rats at a dose of 0.05 (mmol/kg)/day. In kind it is functional, organism-based.
The subject of assay [17] is Rattus norvegicus. Put plainly: Effect on liver weight was measured on treated rats at a dose of 0.05 (mmol/kg)/day. In kind it is functional.
In assay [18] the test system is Rattus norvegicus. Put plainly: Effect on serum Triglycerides was measured on control rats at a dose of 0.5 (mmol/kg)/day. The format is functional, organism-based.
The subject of assay [19] is Rattus norvegicus. Kind of assay: Effect on serum Triglycerides was determined in normal rats at a dose of 0.005 (mmol/kg)/day. In kind it is functional. The method, boiled down:
as §1

With `CC1(c2ccccc2)OC(C(=O)O)=CC1=O` (stereo in doubt; 5b), the Serum TG with Rattus norvegicus [1] worked out at 38 mg/dL; in the assay with Rattus norvegicus [2] it was 98 mg/dL; with Rattus norvegicus [3], 58 mg/dL; with Rattus norvegicus [4] it was 104 mg/dL.

Turning to `CC1(c2ccccc2)OC(C(=O)O)=CC1=O` (stereo in doubt; (+)-5b) [ACIFRAN], the Change in the assay on Rattus norvegicus [5] was -39%; in the assay with Rattus norvegicus [6] it was -29%; with Rattus norvegicus [7], -38%.

With `COC(=O)C1=CC(=O)C(C)(c2ccccc2)O1` (centres undefined), the Change is on record as -53% in the assay with Rattus norvegicus [8], -40% with Rattus norvegicus [7], -40% in the assay with Rattus norvegicus [9] and -34% with Rattus norvegicus [10].

Turning to `CCOC(=O)C(C)(C)Oc1ccc(Cl)cc1` [CLOFIBRATE], the Liver weight in the assay on Rattus norvegicus [11] turned out to be 10.7 g; in the assay with Rattus norvegicus [13], 9 g; in the assay with Rattus norvegicus [15] it was 8.5 g; in the assay on Rattus norvegicus [17], 8.4 g. In addition, the Serum TG came to 43 mg/dL in the assay with Rattus norvegicus [12], 104 mg/dL in the assay on Rattus norvegicus [14], 101 mg/dL with Rattus norvegicus [16] and 87 mg/dL in the assay on Rattus norvegicus [18]. Also, the Change in the assay with Rattus norvegicus [8] was -55%; with Rattus norvegicus [7], -9%; with Rattus norvegicus [9] it was -36%.

Consider `O=C(O)c1cccnc1`, for which the Serum TG in the assay with Rattus norvegicus [12] was 47 mg/dL; in the assay on Rattus norvegicus [14], 104 mg/dL; with Rattus norvegicus [16], 97 mg/dL; in the assay with Rattus norvegicus [18] it was 88 mg/dL.

`CC1(C)OC(C(=O)O)=CC1=O`: the Change in the assay on Rattus norvegicus [8] was -36%; in the assay on Rattus norvegicus [7], -43%; in the assay on Rattus norvegicus [9] it was -36%; in the assay on Rattus norvegicus [10] it was -36%.

Consider `CC1(c2ccccc2)OC(C(=O)O)=CC1=O` (single isomer, unassigned; (-)) [ACIFRAN], for which the Change was -11% in the assay with Rattus norvegicus [5], -23% with Rattus norvegicus [6] and -31% in the assay with Rattus norvegicus [7].

Take `O=C(O)C1=CC(=O)C2(CCCc3ccccc32)O1` (centres undefined): the Change in the assay with Rattus norvegicus [8] is -43%.

For `CC(C)C1(c2ccccc2)OC(C(=O)O)=CC1=O` (centres undefined), the Change with Rattus norvegicus [8] is given as -53%; in the assay with Rattus norvegicus [7], -2%; in the assay on Rattus norvegicus [9] it was -31%; with Rattus norvegicus [10], -10%.

With `CC1(c2ccccc2)OC(C(=O)O)=CC1=O` (stereo in doubt; 5b) [ACIFRAN], the Liver weight with Rattus norvegicus [11] turned out to be 10.2 g; in the assay on Rattus norvegicus [13] it was 10.2 g; in the assay on Rattus norvegicus [15], 8.5 g; in the assay with Rattus norvegicus [17] it was 8.7 g. Besides, the Change in the assay with Rattus norvegicus [5] is reported as -37%; with Rattus norvegicus [19] it was -23%; in the assay on Rattus norvegicus [6], -43%; with Rattus norvegicus [8], -55%; with Rattus norvegicus [7], -44%; in the assay with Rattus norvegicus [9] it was -52%. The Change in the assay with Rattus norvegicus [10] is given as -40%.

Turning to `CC1(c2ccc(Cl)cc2)OC(C(=O)O)=CC1=O` (centres undefined), the figures for the Change with Rattus norvegicus [9] and with Rattus norvegicus [10] were -42% and -27%, respectively.

As to `CC1(c2ccccc2)OC(=O)C(=O)CC1=O` (centres undefined), the figures for the Change with Rattus norvegicus [7], with Rattus norvegicus [9] and in the assay with Rattus norvegicus [10] were -27%, -31% and -13%, respectively.
